Screening data as filed in PubChem BioAssay.
SIAE primary: blocks human sialic acid acetylesterase; Q9HAT2; SIAE FP-Rh probe binding, fluorescence polarization; inhibition, % at 9.66 µM; 370,000 tested, 0.69% active;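 active means inhibition above a cutoff: mean of compounds within the control limits plus 3 SD of those, cut at about 17% in these data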
rCAG RNA binder: r(CAG) repeat RNA binding | AID 651821 | 370,000 tested, 1.3% active | inhibition, % at 3 µM | TO-PRO-1 dye displacement fluorescence;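 active means inhibition above the plate cutoff, the mean of all test compounds on that plate plus 3 SD, cut at about 35% in these data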;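 further: higher means more dye released from RNA so lower well fluorescence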
PRMT1 inh: PRMT1 (human) inhibition, primary screen | Q99873 | recombinant PRMT1, activity-based probe fluorescence polarization | inhibition, % at 2.79 µM | 370,000 tested, 1.3% active | AID 652257;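 active means inhibition above about 21% made by adding two undisclosed values, limit read from the data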
TCR CD3 inh: human TCR-CD3 binding inhibition. TAMRA-labeled TCR probe fluorescence, biochemical. inhibition, % at 9.4 µM. 360,000 tested, 0.37% active. AID 651800; in the data active means inhibition above about 19%;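 further: recombinant mutant TCR 2C K166C tagged with TAMRA read by polarization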
mABHD4 FP: inhibitors of mouse ABHD4 | 370,000 tested, 0.54% active | Q8VD66 | purified mABHD4, FP-Rh probe fluorescence polarization | AID 720543 | inhibition, % at 8.92 µM;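 active means inhibition exceeding the mean over every tested compound plus 3 SD, cut at about 30% in these data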
Target sequence (Q8VD66 whole entry, looked up): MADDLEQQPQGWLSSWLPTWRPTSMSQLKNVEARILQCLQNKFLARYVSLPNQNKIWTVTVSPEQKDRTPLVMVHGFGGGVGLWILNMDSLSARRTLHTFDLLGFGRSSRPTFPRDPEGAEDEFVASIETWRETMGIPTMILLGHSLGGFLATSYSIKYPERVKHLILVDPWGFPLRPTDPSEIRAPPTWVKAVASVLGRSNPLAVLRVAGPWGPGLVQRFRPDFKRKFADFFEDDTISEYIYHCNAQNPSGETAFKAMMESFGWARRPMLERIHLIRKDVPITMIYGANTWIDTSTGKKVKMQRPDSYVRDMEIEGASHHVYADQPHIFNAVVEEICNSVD
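Assay system: mABHD4 protein; medium: HEPES pH 7.0, NaCl, Pluronic buffer; dosing: 8.92 µM, single dose; schedule: 45 min + 60 min at 25 °C; signal: FP readout, ex 525 nm / em 598 nm; read-out: normalized percent inhibition of probe labeling; repeats: single replicate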
Hits are given with their value; - = inactive; . = not tested or not shown; ! = a repeat was not active. This is a sample that favours compounds with a hit; in the whole collection about 3.3% have one here.

SMILES	SIAE primary	rCAG RNA binder	PRMT1 inh	TCR CD3 inh	mABHD4 FP
C=CCNc1sc(C(=O)c2ccc(C)cc2)c(N)c1C#N	-	-	-	-	-
NC(N)=N/N=C/c1ccc(OCc2ccccc2)c(OCc2ccccc2)c1	25	-	-	-	-
CC(C)N1CCc2c(sc(N)c2C#N)C1	-	-	-	-	-
O=C(NCCN1CCC(Cc2ccccc2)CC1)C1CCCN(S(=O)(=O)c2ccccc2)C1 (stereo unspecified)	-	-	-	.	-
COc1ccc(CN(CC#Cc2ccc(C)cc2)C(N)=NC(=O)CCc2ccccc2)c(OC)c1	-	-	-	.	-
N#CC1=C(S)N=C(N)C(c2nc(-c3ccccc3)cs2)C12CCCC2 (stereo unspecified)	-	-	33.4	-	-
Cc1ccn2c(Nc3ccc4c(c3)OCO4)c(-c3ccccn3)nc2c1	25.1	-	-	-	-
CCN1CCN(Cc2ccc(NC(=O)c3cc(NC(=O)c4cc(-c5ccc(OC)cc5)n[nH]4)cc(OC)c3)cc2C(F)(F)F)CC1	-	-	-	27.9	-
Nc1ccn([C@@H]2O[C@H](C(=O)N[C@H](Cc3ccccc3)C(=O)Nc3ccc4scnc4c3)[C@@H](O)[C@H]2O)c(=O)n1	-	-	21.2	-	-
CC(C)(C)NC(=O)[C@H](c1cccnc1)N(C(=O)c1ccco1)c1ccc(C(C)(C)C)cc1	-	.	-	.	-
Cc1nc2ccc(S(=O)(=O)NCC(=O)NCc3ccccc3C)cc2s1	-	-	-	.	-
COc1ccc([C@H]2OC(=O)C[C@H]2C(=O)N2CCN(C(=O)C3CCCO3)CC2)cc1OC (stereo partly specified)	-	-	-	.	-
Cc1cc2c(SCC(=O)Nc3cccc(O)c3)ncnc2s1	-	54	34	-	-
C=CCN=Cc1sc2ccc(OCC)cc2c1O	-	-	24	-	-
O=S(=O)(c1ccc(Cl)s1)N1CCC(c2cn3ccccc3n2)CC1	-	-	-	.	-
O=Cc1ccc(N2N=C(c3ccccc3)CC2c2ccccc2)cc1 (stereo unspecified)	-	-	-	-	-
Cc1ccc2nc(-c3cccc(Br)c3)c(Cc3cccc(F)c3)n2c1	-	-	-	-	-
O=C(NCc1ccco1)c1cnn2c(C(F)(F)F)cc(-c3cccs3)nc12	-	-	23	-	-
S=c1[nH]nc(COc2ccccc2)n1/N=C/c1ccccc1Cl	-	-	23	-	-
O=C(Nc1cccc(Cl)c1)OCCN1CCCC12CCC(c1ccccc1)CC2 (stereo unspecified)	-	.	-	.	-
O=C(NNC(=S)NC(=O)c1ccc(F)cc1)c1cccnc1	-	-	-	-	-
COc1ccc2[nH]c(C(=O)O)c(CCN3C(=O)c4ccc(C(=O)O)cc4C3=O)c2c1	-	-	-	-	-
CN(C)S(=O)(=O)c1cccc(C(=O)N/N=C\c2ccnc3ccccc23)c1	-	-	-	.	-
CCOc1c(Cl)cc(C(=O)Nc2ccccc2C(=O)O)cc1Cl	-	51	-	-	-
O=C(CSc1nccc(=O)[nH]1)Nc1ccc2ccccc2c1	-	-	-	-	-
SMILES	SIAE primary	rCAG RNA binder	PRMT1 inh	TCR CD3 inh	mABHD4 FP
CC1C/C(=C/c2cccs2)C(=O)/C(=C/c2cccs2)C1 (stereo unspecified)	-	-	22.3	-	-
Cc1cccc(C(=O)N/C(=C\c2ccco2)C(=O)N2CCCC2)c1	-	-	23.3	-	-
O=C1CCCC2=C1C(c1ccc(O)c(O)c1)Nc1ccc3ncccc3c12 (stereo unspecified)	-	-	34	-	-
COc1ccc(NC(=O)/C(=C\c2ccco2)NC(=O)c2ccco2)cc1	-	-	-	-	-
C[C@H]1[C@@H](OC(=O)NCCc2ccccc2)CC[C@@]23CCCN2C(=O)CCC[C@@H]13	-	.	-	.	-
Cc1cc(=O)n2[nH]c(N)c(N=Nc3ccccc3)c2n1	-	-	-	-	-
CN(Cc1ccccc1)C(=O)[C@@H]1CCCN1C(=O)[C@@H]1CCCN1C(=O)c1cccc2ccccc12	-	-	-	-	-
Nc1nc(SCc2ccccc2)ns1	-	-	23	-	-
O=[N+]([O-])c1ccc(SCCc2ccncc2)cc1	-	-	24!	-	-
Fc1ccc(C[n+]2csc3ccccc32)cc1	-	-	73.9	-	-
CC(C)(C)N1Cc2nnn(CC3CCCCC3)c2-c2ccccc2S1(=O)=O	-	-	-	.	-
O=C(Cn1c(=O)c2cccn2c2cccnc21)NCCCN1CCN(c2ccccc2)CC1	-	.	-	.	-
COc1ccc(/C=C2\SC(=O)NC2=S)cc1OC	-	-	46.6	-	-
O=C(N/N=C/C=C\c1ccco1)c1cccnc1	-	-	-	-	-
O=C(Nc1cccc(F)c1)/C(=C\c1ccco1)NC(=O)c1ccco1	-	-	23.9	-	-
O=C(O)c1cccc(Cn2c(Cl)c(/C=N/NC(=O)c3cc4ccccc4cc3O)sc2=O)c1	-	77.2	-	-	-
CCn1c(C(=O)O)c(CC(=O)Nc2cccc(C(F)(F)F)c2)c2ccccc21	-	34.7	-	-	-
COC(=O)C1=C(C)Nc2ccc(C)cc2S1	-	-	23.6	-	-
O=C(CCN1CCCCC1)c1ccc2c(c1)OCCO2	-	-	24	-	-
COc1ccccc1C(=O)Nc1ccccc1SC(=O)c1ccccc1OC	-	-	52	-	-
Fc1ccc(-c2ccnc(=S)[nH]2)cc1	-	-	23.4	-	-
O=C1CC(N2CCC(c3nc4ccccc4s3)CC2)C(=O)N1Cc1ccccc1 (stereo unspecified)	-	-	23.7	-	-
COc1ccc(N2CCCN(CC(=O)Nc3ccc(Cl)c(Cl)c3)CC2)cc1	-	-	-	.	-
Cc1ccc(-c2nc3c(Cl)cc(C(F)(F)F)cn3c2Cc2ccccc2C(F)(F)F)cc1	-	35.3	-	-	-
CC(C)c1cc(C(C)C)c(S(=O)(=O)N2CCC(c3cn4ccccc4n3)CC2)c(C(C)C)c1	-	-	-	.	-
SMILES	SIAE primary	rCAG RNA binder	PRMT1 inh	TCR CD3 inh	mABHD4 FP
Cc1ccccc1NC(=O)CC1SCCNC1=O (stereo unspecified)	-	-	22.0	-	-
O=C(O)COc1ccc2c(c1)O/C(=C\c1ccco1)C2=O	-	-	23.9	-	-
CC(=O)N[C@H](Cc1c[nH]c2ccccc12)C(=O)O	-	-	-	-	-
Cc1cc(C)c(NC(=O)CSc2nnc(-c3ccncc3)n2Cc2ccco2)c(Cl)c1	-	-	22	-	-
Cn1c(SCC(=O)Nc2ccccc2-c2ccccc2)nnc1-c1ccccc1	-	-	-	.	-
COC(=O)[C@H](C(C)C)N(CCCc1cn(CC2CCCCC2)nn1)S(=O)(=O)c1ccccc1Br	-	-	-	.	-
